From the EternaBench riboswitch data

Test system: MS2 coat protein
Assay: apparent Kd, MS2 coat protein; higher = weaker binding; RNA-MaP array; FMN 200 µM where present
Method in brief: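 Two titrations, one without ligand and one with constant ligand, were run with SNAP-549-labelled MS2 coat protein from 0.7 or 1.5 nM, doubling to 3 µM. The targets were designs transcribed by stalled E. coli RNA polymerase on Illumina sequencing-chip clusters, in 100 mM Tris-HCl pH 7.5, 80 mM KCl, 4 mM MgCl2, BSA, DTT, yeast tRNA and Tween-20. The apparent Kd is the median of filtered per-cluster binding-curve fits, with green signal normalised to red-channel RNA signal and control-cluster median Fmax.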

[1] = designed as: OFF switch for flavin mononucleotide, no ligand
[2] = ligand present: flavin mononucleotide, designed as: OFF switch for flavin mononucleotide
[3] = designed as: ON switch for flavin mononucleotide, no ligand
[4] = ligand present: flavin mononucleotide, designed as: ON switch for flavin mononucleotide

Sequence: CCUAUACAUGAGGAUCACCCAUGUCAGGAUAUAGAAAGCUACGGAAUAGGACGUAGCACUAGAAGGGACUGGCU
- apparent Kd [1]: 29.2 nM
- apparent Kd [2]: 43.4 nM

Sequence: CCUCAGUAAGGAUAUCAGCUUAUGGAGUUGGUAAUGAGAGCUGAGAAGGUACAUGAGGAUCACCCAUGUUAGUU
- apparent Kd [1]: 27.7 nM
- apparent Kd [2]: 73.7 nM

Sequence: CCUCAUAUUUAGGAUAUGAUGGGUUAUUAUUCGUUAGAAGGAGGUACAUGAGGAUCACCCAUGUCCCGUUUGGG
- apparent Kd [1]: 34.2 nM
- apparent Kd [2]: 32.9 nM

Sequence: CCUCCACAUGAGGAUCACCCAUGUCAGGAUAUCGUGUGUGUUUUUUCGGUCUUUCGUGCGAGAAGGGACGUCUG
- apparent Kd [1]: 51.6 nM
- apparent Kd [2]: 52.3 nM

Sequence: CCUCCACAUUAGGAUAUCAUCAAACUAUUGUGAUGAGAAGGAAUGACAUGAGGAUCACCCAUGUUAUCGUGAUG
- apparent Kd [1]: 20.9 nM
- apparent Kd [2]: 18.1 nM

Sequence: CCUCCCUGAGGAUAUCCACCCUCAUACAUGAGGAUCACCCAUGUUCAACCCUGGGUUCCCGGAGAAGGCAGUUUUC
- apparent Kd [1]: 97.2 nM
- apparent Kd [2]: 102 nM

Sequence: CCUCCCUGAGGAUAUCCACCCUCAUACAUGAGGAUCACCCAUGUUCAUCCCUGGGUACCCGGAGAAGGCAGAUUUC
- apparent Kd [1]: 154 nM
- apparent Kd [2]: 165 nM

Sequence: CCUCGCUGUUAGAAGGCACCUUCGGCUUUGGCUUUUGGAGUUGGGCGAUGGUGAGGAUAUAACAUGAGGAUCACCCAUGUUCAA
- apparent Kd [2]: 65.1 nM

Sequence: CCUCUACAUGAGGAUCACCCAUGUGAGGAUAUCUCGGAAAAGCCACUUAAGGUACUCCAGAGAAGGCACGUGUA
- apparent Kd [1]: 14.6 nM
- apparent Kd [2]: 23.7 nM

Sequence: CCUCUACAUGAGGAUCACCCAUGUGAGGAUAUCUCGGAACAACCACUUAAGGCACUCCAGAGAAGGCACGUGUA
- apparent Kd [1]: 14.9 nM
- apparent Kd [2]: 20.9 nM

Sequence: CCUCUUGGGCAAGGAUAUCCUGCGCGGUUCCGGUUCGUGUCUGUCACAUGAGGAUCACCCAUGUGGGAGAAGGUGCCUGCGGUC
- apparent Kd [1]: 17.9 nM
- apparent Kd [2]: 24.2 nM

Sequence: CCUGAGUCAGGAUAUUGUACCGGCCUGAAGCCAGGCCGGCCCAAGAAGGGACAUGAGGAUCACCCAUGUGAAAA
- apparent Kd [1]: 35.9 nM
- apparent Kd [2]: 73.9 nM

Sequence: CCUGCACAUGAGGAUCACCCAUGUUAGGAUAUAUUUGACCGUGGAAUUACCAUUGGAAGUAGAAGGAACAUGUA
- apparent Kd [1]: 16.1 nM
- apparent Kd [2]: 18 nM

Sequence: CCUGUGUGAGGAUAUGGUGUUAAAAAAAAGGAAUAGCUCCUCCAGAAGGCACAUGAGGAUCACCCAUGUCGUGG
- apparent Kd [1]: 23.4 nM
- apparent Kd [2]: 57.1 nM

Sequence: CCUUAGUAAGGAUAUCAGCUUAUAGAGUUGGUAAUGAGAGCUGAGAAGGUACAUGAGGAUCACCCAUGUUAGUU
- apparent Kd [1]: 21.1 nM
- apparent Kd [2]: 35.1 nM

Sequence: CCUUUACAUGAGGAUCACCCAUGUCAGGAUAUCCUGUGGUGUUGUCUCGGGCGACACAUGAGCCAGGAGAAGGGACGAAGGGAA
- apparent Kd [1]: 49 nM
- apparent Kd [2]: 76.3 nM

Sequence: CCUUUGUCAGGAUAUCGAAAAGGGAGGCCAAAAGCCUCCGGUGAGAAGGGACAUGAGGAUCACCCAUGUGAAAA
- apparent Kd [1]: 46.4 nM
- apparent Kd [2]: 159 nM

Sequence: CGAACCAUGUAGAAGGCUGUCUUAAAAUAGGACAGAGGAUAUACAUGAGGAUCACCCAUGUACUCCUUUAAAAGGUUCGAAAUA
- apparent Kd [2]: 7.03 nM

Sequence: CGAAGUCCGUAGAAGGGUGACAUGAGGAUCACCCAUGUGCGAGCCGAGGGAGUCAGCGGCUCGCCACAGGAUAUACGGAGCACG
- apparent Kd [3]: 33.5 nM
- apparent Kd [4]: 21.7 nM

Sequence: CGAAGUCCGUAGAAGGGUGACAUGAGGAUCACCCAUGUGCGAGCGGAGGGAGUCAGCGGCUCGCCACAGGAUAUACGGAGCACG
- apparent Kd [3]: 61.2 nM
- apparent Kd [4]: 51 nM

Sequence: CGAGUUUUUGAGAAGGCAUAUUAUAAUAUUCCACAUGUUUACAUGAGGAUCACCCAUGUUUACUAUGAGGAUAUCAGAAUGUCG
- apparent Kd [1]: 4.72 nM
- apparent Kd [2]: 4.54 nM

Sequence: CGAUAACAUAGUUAUCCGUAACGGACAUGAGGAUCACCCAUGUAGGAUAUGUUACUAAACUAGUAACAGAAGGACAUGAGUCUU
- apparent Kd [2]: 295 nM

Sequence: CGAUAAUAUAGUUAUCCGUAACGGACAUGAGGAUCACCCAUGUAGGAUAUGUUACUCAACGAGUAACAGAAGGACAUGAGUCUU
- apparent Kd [1]: 14.8 nM
- apparent Kd [2]: 109 nM

Sequence: CGAUAGGACAGAGGAUAUACACAUGAGGAUCACCCAUGUGAUUACAACGCUUAAGCUCCAAACAUGUAGAAGGCUGUCCUAUCG
- apparent Kd [1]: 21.7 nM
- apparent Kd [2]: 27.9 nM

Sequence: CGAUAUUAUGCAGGAUAUCUAUCUUGAAUGAGGAGAGAAGGGCAUAGGGAGACAUAAGCCUUAUUACAUGAGGAUCACCCAUGU
- apparent Kd [1]: 11.2 nM
- apparent Kd [2]: 9.38 nM

Sequence: CGAUCACAUGUCAGGAUAUGCGAGCUUGUAUCGCCGUAGAAGGGACAUGAGGAUCACCCAUGUCCGAUCAUUCG
- apparent Kd [1]: 28.3 nM
- apparent Kd [2]: 52.1 nM

Sequence: CGAUCGUGUAGAGGAUAUGUUAUACAUGAGGAUCACCCAUGUGAGGUGGAAAUAUUUAAUUACAUACAGAAGGCUACACGAUCG
- apparent Kd [1]: 269 nM
- apparent Kd [2]: 227 nM

Sequence: CGAUUGACGUAGAAGGGACUUAAGGGACAAAGCAUGCGAACGGACGGACAUGAGGAUCACCCAUGUCAGGAUAUACGUUCAUUU
- apparent Kd [1]: 5.27 nM
- apparent Kd [2]: 6 nM

Sequence: CGCAAACAUGAGGAUCACCCAUGUCAAUGUGAUCAAGGAUAUGGGUUCCGAAAUGGAACACCAGAAGGUGAGUAAU
- apparent Kd [3]: 142 nM
- apparent Kd [4]: 37.3 nM

Sequence: CGCAAGUCAGGAUAUUCGACUGGUCCAUCUGUGGAUUUGUAGGAGAAGGGACAUGAGGAUCACCCAUGUUUGUU
- apparent Kd [1]: 30.6 nM
- apparent Kd [2]: 23.9 nM

Sequence: CGCACACAUGAGGAUCACCCAUGUGAGGAUAUCAUGCUUCGUAGUAAACUACGAAGUGUGAGAAGGCACAUGUC
- apparent Kd [1]: 31.2 nM
- apparent Kd [2]: 102 nM

Sequence: CGCACUGAUAGAGGAUAUGUUUAACAUGAGGAUCACCCAUGUGUACAAGAAUCAAUAUUUAUCAAACAGAAGGCUAUUAGUGCG
- apparent Kd [1]: 5.06 nM
- apparent Kd [2]: 4.08 nM

Sequence: CGCACUUAUAGAGGAUAUGUUAAACAUGAGGAUCACCCAUGUGAUUUAGUAUCAAUAUUAGUGAAACAGAAGGCUAUUAGUGCG
- apparent Kd [1]: 13.3 nM
- apparent Kd [2]: 12.9 nM

Sequence: CGCAGUACUUAGGUACUACACAUGAGGAUCACCCAUGUAUCACAGGAUAUGCAUGAUAUAUUCAGGCAGAAGGGUGAUCUUACC
- apparent Kd [3]: 54.5 nM
- apparent Kd [4]: 130 nM

Sequence: CGCAUGCGUAGUAUUAGUUGCUGACAGGAUAUGACAUGAGGAUCACCCAUGUUUAUUAAGAAGAUUCAGAAGGGUCACGUUGCG
- apparent Kd [1]: 6.87 nM
- apparent Kd [2]: 5.8 nM

Sequence: CGCGAAAACAUAGGAUAUUGUUACAUGAGGAUCACCCAUGUCAACCAUGUAGCUCGAAUUGUUGUCAAGAAGGAUGAGGUCGCG
- apparent Kd [3]: 18.4 nM
- apparent Kd [4]: 22 nM

Sequence: CGCGAACAGUUUUACAUGAGGAUCACCCAUGUGGACUCAUGGUAGGAUAUCGGGAAGGAGGAAACCGAGAAGGGCUGGUGAGCC
- apparent Kd [3]: 312 nM
- apparent Kd [4]: 256 nM

Sequence: CGCGCGGUGUAGAAGGGUGACAUGAGGAUCACCCAUGUGCGGAGGCGCCCAUUGACGCCUCCGCCACAGGAUAUACACCACGCC
- apparent Kd [3]: 46.8 nM
- apparent Kd [4]: 66.9 nM

Sequence: CGCGCUUUAGGAUAUGCGUGAUGUCGUCGGCGUUGUGGUUCACAUGAGGAUCACCCAUGUAGAAGGGAGGUGUG
- apparent Kd [1]: 205 nM
- apparent Kd [2]: 175 nM

Sequence: CGCGGUACUUAGGUACCACACAUGAGGAUCACCCAUGUAUCACAGGAUAUGCAUGAUAUAUUCAGGCAGAAGGGUGAUCUUACC
- apparent Kd [3]: 37.8 nM
- apparent Kd [4]: 99.4 nM

Sequence: CGCUACAGCCAGAAGGACAUGAGGAUCACCCAUGUAGGAUAUGGGAGACGAGGUCCAGUGUAGAGAAACUACGCUACUGUAGCG
- apparent Kd [3]: 292 nM
- apparent Kd [4]: 151 nM

Sequence: CGCUACGUUUCGUAGCAGUGUCAUCGAGAAGGCCCUGACAUGAGGAUCACCCAUGUUAAAACAUGGGAGGAUAUCGAUGAUACA
- apparent Kd [3]: 11.7 nM
- apparent Kd [4]: 4.87 nM

Sequence: CGCUAGUCAGGAUAUACGAACAUGUCACCAGACGUGAAGGGACAUGAGGAUCACCCAUGUAGAAGGGACUAGCA
- apparent Kd [1]: 90.5 nM
- apparent Kd [2]: 267 nM

Sequence: CGCUCAAUAGAGAAGGAAAGAAUCAGAAGGCGUUACAUGAGGAUCACCCAUGUUUUGUAUAGUAACGAGGAUAUGAUAUGAGCG
- apparent Kd [1]: 18.9 nM
- apparent Kd [2]: 15.3 nM

Sequence: CGCUCAGAGAACGAUACGAAUAGACAUGAGGAUCACCCAUGUAGAAGGACAACGGAAUAAACGUUGUAGGAUAUACAUUUAGCG
- apparent Kd [1]: 24.6 nM
- apparent Kd [2]: 52.6 nM

Sequence: CGCUGGAACACAGGAUAUCGCACAUGCCUGAUCCAGUUAAUAUCACAUGAGGAUCACCCAUGUGGUGAGAAGGGUGUCAAGUUU
- apparent Kd [1]: 27.1 nM
- apparent Kd [2]: 47.2 nM

Sequence: CGCUGUCACGCAGGAUAUGCAUUGGAUUACAAUGCAGAAGGGCGAUCACAUGAGGAUCACCCAUGUGUAGACAGUGAAGAAGAG
- apparent Kd [3]: 728 nM
- apparent Kd [4]: 47.1 nM

Sequence: CGGACGUCAGGAUAUCUGAUGUCUAACUUCGGUUAGACAUCAGAGAAGGGACAUGAGGAUCACCCAUGUCCGAG
- apparent Kd [1]: 22.2 nM
- apparent Kd [2]: 16.9 nM

Sequence: CGGCAAGUCACAGGAUAUGGUGAUGUACAUGAGGAUCACCCAUGUCCGUCUUCUCUCACAAGAUGCCAGAAGGGUGACUCCCGG
- apparent Kd [3]: 852 nM
- apparent Kd [4]: 120 nM

Sequence: CGGCAAGUCGUAGGAUAUGGUGAUGUACAUGAGGAUCACCCAUGUCCGUCUUCUCUCACAAGAUGCCAGAAGGGCGACUUCCGG
- apparent Kd [3]: 829 nM
- apparent Kd [4]: 340 nM

Sequence: CGGCGCUGUCGAGAGGAUAUGCGGUGAUGGACAUGAGGAUCACCCAUGUUAGCGAUAGCAUCACGGUAGAAGGCUCUACGGCUGC
- apparent Kd [3]: 12 nM
- apparent Kd [4]: 11.3 nM

Sequence: CGGCGGAAAGGAUAUGCAUUAAUAUCAAAAUGUGGGCCACGACAUGAGGAUCACCCAUGUAGAAGGUUCAGCCG
- apparent Kd [1]: 16 nM
- apparent Kd [2]: 14.3 nM

Sequence: CGGCGUUGUCGAGAGGAUAUGCGGUGAUGGACAUGAGGAUCACCCAUGUUAGCGAUAGCAUUACGGUAGAAGGCUCUACAGCUGC
- apparent Kd [3]: 65 nM
- apparent Kd [4]: 17 nM

Sequence: CGGCUCUCAGGAUAUACCUUGGGUGGCCAACUGUUUCGUUUACAUGAGGAUCACCCAUGUAGAAGGGAGGGCAA
- apparent Kd [1]: 53.8 nM
- apparent Kd [2]: 33 nM

Sequence: CGGGAGUCAGGAUAUACGAACAUGUCGCCAGAUGUCAAGGUACAUGAGGAUCACCCAUGUAGAAGGGAGGAGAA
- apparent Kd [1]: 91 nM
- apparent Kd [2]: 54.3 nM

Sequence: CGGGCGAGAGGAUAUACAUGAGGAUCACCCAUGUGUUUCCAGGCGGUAGCUGUCACGUGUAGAAGGUUUUCCGG
- apparent Kd [1]: 18.4 nM
- apparent Kd [2]: 17.7 nM
